One may read the ED50 as the dose at which the effect has come halfway, by size or by number of responders.

For data set [1], the system named is Rattus norvegicus. Put plainly: Antiinflammatory activity in albino rat assessed as inhibition of carrageenan-induced paw oedema at […], ip administered 1 hr before carrageenan challenge measured after 3 hrs relative to control. Format: functional. Also on record: scale not given: the % may be the effect or the level left. Conditions: in the assay text read “relative to diclofenac sodium” for “relative to control”. The gist of the method: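 Albino rats of both sexes (120–150 g) were pre-hydrated with 3 ml water/rat by gastric tube. Oedema was induced by s.c. sub-plantar injection of 1% carrageenan gel into the right hind paw. Right and left paw dorso-ventral thickness was read with dial calipers at 1, 2 and 3 h. Inhibition % = (1 − Lt/Lc) × 100, using mean paw-thickness increase of treated versus control rats.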
Background: Carrageenan injected into the paw causes an acute inflammation.

Data set [2] relates to Rattus norvegicus. Kind of data set: Toxicity in albino rat at 20 mg/kg assessed as ulcer index. Conditions: in vivo.
Data set [3] deals with Rattus norvegicus. Kind of data set: Toxicity in albino rat at 20 mg/kg assessed as ulcerogenicity. The following applies: in vivo.
The test system of data set [4] is Rattus norvegicus. Kind of data set: Antiinflammatory activity in ip dosed albino rat assessed as inhibition of carrageenan-induced paw oedema administered 1 hr before carrageenan challenge measured after 3 hrs relative to control. Format: functional, organism-based. The gist of the method:
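Carrageenan paw-oedema model in albino rats of both sexes (120–150 g), water-loaded with 3 ml by gastric tube. […] was calculated from doses of […], with paw-thickness inhibition read 3 h after sub-plantar injection of 1% carrageenan. Inhibition % = (1 − Lt/Lc) × 100.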

`N#CC1=C(NCN2CCOCC2)N(c2ccccc2)C(=O)N2CCCCC(N3CCCC3)C12` (stereo not drawn): in the data set with Rattus norvegicus [1], the Activity stood at 50.68%.

Take `N#CC1=C(NCC(=O)N2CCCCC2)N(c2ccccc2)C(=O)N2CCCCC(N3CCCC3)C12` (stereo not drawn): in the data set on Rattus norvegicus [1], the Activity is reported as 61.07%.

For the molecule `N#CC1=C(/N=C/Nc2ccccc2)N(c2ccccc2)C(=O)N2CCCCC(N3CCCC3)C12` (stereo not drawn), in the data set on Rattus norvegicus [1], the Activity is 90.52%.

With `COc1ccc(N/C=N/C2=C(C#N)C3C(N4CCCC4)CCCCN3C(=O)N2c2ccccc2)cc1` (stereo not drawn), in the data set on Rattus norvegicus [1], the Activity amounted to 57.3%.

On to `N#CC1=C(NCC(=O)N2CCOCC2)N(c2ccccc2)C(=O)N2CCCCC(N3CCCC3)C12` (stereo not drawn), for which, in the data set with Rattus norvegicus [1], the Activity was found to be 83.9%.

In the case of `N#CC1=C(NCC(=O)O)N(c2ccccc2)C(=O)N2CCCCC(N3CCCC3)C12` (stereo not drawn), the UI in the data set on Rattus norvegicus [2] was 5.4. The Activity with Rattus norvegicus [1] is 101.82%; in the data set on Rattus norvegicus [3] it was 4%. Besides, the ED50 with Rattus norvegicus [4] was 10.3 µmol/kg.

Regarding `COC(=O)C(=O)NC1=C(C#N)C2C(N3CCCC3)CCCCN2C(=O)N1c1ccccc1` (stereo not drawn), the UI in the data set with Rattus norvegicus [2] was 2.2. The figures for the Activity in the data set with Rattus norvegicus [1] and in the data set with Rattus norvegicus [3] were 100.79% and 1%, respectively. Also, in the data set on Rattus norvegicus [4], the ED50 is 10.6 µmol/kg.

Take `N#CC1=C(N)N(c2ccccc2)C(=O)N2CCCCC(N3CCCC3)C12` (stereo not drawn): in the data set on Rattus norvegicus [1], the Activity is 102.85%. Moreover, the ED50 with Rattus norvegicus [4] was determined as 6.61 µmol/kg.

With `N#CC1=C(NCN2CCCC2)N(c2ccccc2)C(=O)N2CCCCC(N3CCCC3)C12` (stereo not drawn), in the data set with Rattus norvegicus [1], the Activity came out at 40.29%.

For `N#CC1=C(NCN2CCCCC2)N(c2ccccc2)C(=O)N2CCCCC(N3CCCC3)C12` (stereo not drawn), the Activity with Rattus norvegicus [1] is given as 48.05%.

In the case of `COc1ccc(/C=N/C2=C(C#N)C3C(N4CCCC4)CCCCN3C(=O)N2c2ccccc2)cc1` (stereo not drawn), the Activity with Rattus norvegicus [1] is listed as 85.91%.

Turning to `N#Cc1c2n(c(=O)n(-c3ccccc3)c1=N)CCCCC2N1CCCC1` (stereo not drawn), the Activity in the data set on Rattus norvegicus [1] is 106.62%. The ED50 in the data set on Rattus norvegicus [4] amounted to 8.5 µmol/kg.

For `N#CC1=C(/N=C/c2ccc([N+](=O)[O-])cc2)N(c2ccccc2)C(=O)N2CCCCC(N3CCCC3)C12` (stereo not drawn), the UI in the data set on Rattus norvegicus [2] was 3.6. For the same molecule, the Activity with Rattus norvegicus [1] is on record as 104.68%; in the data set with Rattus norvegicus [3], 2%. For the same molecule, in the data set with Rattus norvegicus [4], the ED50 was determined as 7.14 µmol/kg.

Turning to `N#CC1=C(NCC(=O)N2CCCC2)N(c2ccccc2)C(=O)N2CCCCC(N3CCCC3)C12` (stereo not drawn), the Activity in the data set on Rattus norvegicus [1] is 63.93%.

With `N#CC1=C(NC(=O)c2ccccc2O)N(c2ccccc2)C(=O)N2CCCCC(N3CCCC3)C12` (stereo not drawn), the Activity in the data set on Rattus norvegicus [1] stood at 74.65%.

For the molecule `N#CC1=C(/N=C/Nc2ccc([N+](=O)[O-])cc2)N(c2ccccc2)C(=O)N2CCCCC(N3CCCC3)C12` (stereo not drawn), the UI in the data set on Rattus norvegicus [2] came out at 4.8. The figures for the Activity in the data set with Rattus norvegicus [1] and in the data set with Rattus norvegicus [3] were 97.71% and 3%, respectively.

Take `N#CC1=C(/N=C/c2ccccc2)N(c2ccccc2)C(=O)N2CCCCC(N3CCCC3)C12` (stereo not drawn): the Activity with Rattus norvegicus [1] was determined as 95.9%.

`CCOC(=O)C(=O)NC1=C(C#N)C2C(N3CCCC3)CCCCN2C(=O)N1c1ccccc1` (stereo not drawn): the UI in the data set on Rattus norvegicus [2] is 2.5. The Activity with Rattus norvegicus [1] was determined as 104.45%; with Rattus norvegicus [3], 1%. Further, the ED50 with Rattus norvegicus [4] was 9.13 µmol/kg.

Regarding `N#CC1=C(NC(=O)Cc2ccccc2Nc2c(Cl)cccc2Cl)N(c2ccccc2)C(=O)N2CCCCC(N3CCCC3)C12` (stereo not drawn), in the data set with Rattus norvegicus [1], the Activity is reported as 76.71%.

`O=C([O-])Cc1ccccc1Nc1c(Cl)cccc1Cl.[Na+]` [DICLOFENAC SODIUM]: the UI in the data set with Rattus norvegicus [2] is recorded as 9. The Activity in the data set on Rattus norvegicus [3] was determined as 6%. In addition, in the data set with Rattus norvegicus [4], the ED50 was 7.26 µmol/kg.

Values taken from ChEMBL document CHEMBL1177892, “Synthesis, anti-inflammatory and ulcerogenicity studies of some substituted pyrimido[1,6-a]azepine derivatives” (Eur J Med Chem, 2010).
